IC50, ED50 and LD50 data for 14 compounds are collected here from ChEMBL document CHEMBL1123413, “Synthesis and biological evaluation of 1-(1,2-benzisothiazol-3-yl)- and (1,2-benzisoxazol-3-yl)piperazine derivatives as potential antipsychotic agents” (J Med Chem, 1986).

A word on the IC50: it is the midpoint of a concentration-inhibition curve. A low value points to greater potency in that assay. Usually ED50 stands for the dose at which the effect has come halfway, by size or by number of responders. The LD50 is the dose expected to kill half of the subjects tested. Read a high LD50 as a less toxic substance.

In one series the target is D(2) dopamine receptor (Rattus norvegicus, UniProt P61169). The series is described as follows: In vitro affinity for rat striatal Dopamine receptor D2 labeled with [3H]spiperone.
Sequence of D(2) dopamine receptor (P61169 whole entry): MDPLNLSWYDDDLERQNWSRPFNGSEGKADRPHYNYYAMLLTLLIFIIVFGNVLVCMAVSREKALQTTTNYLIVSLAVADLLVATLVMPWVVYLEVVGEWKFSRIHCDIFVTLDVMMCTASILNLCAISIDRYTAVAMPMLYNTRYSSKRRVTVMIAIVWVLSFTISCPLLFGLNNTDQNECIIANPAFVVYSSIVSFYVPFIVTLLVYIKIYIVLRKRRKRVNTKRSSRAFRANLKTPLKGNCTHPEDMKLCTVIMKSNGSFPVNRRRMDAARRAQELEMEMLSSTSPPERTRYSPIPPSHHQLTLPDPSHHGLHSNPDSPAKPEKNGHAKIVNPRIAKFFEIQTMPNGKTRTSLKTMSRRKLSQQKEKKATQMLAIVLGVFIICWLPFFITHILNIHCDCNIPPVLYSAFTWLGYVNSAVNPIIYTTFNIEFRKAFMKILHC
The species entered for series [1] is Rattus norvegicus. In words: Inhibition of conditioned avoidance response (CAR). The class given is functional. The method in brief: (§1)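 Rats trained to avoid an electric shock, test compound given orally, and block of the conditioned avoidance response scored. ED50 (mg/kg, po) with fiducial limits by the method of Berkson.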
For series [2], the species on record is Rattus norvegicus. The series is described as follows: Compound was tested for its ability to induce catalepsy in rats. The class given is functional. In outline:
(§2)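 Catalepsy was induced in rats with orally dosed compound as a predictor of extrapyramidal liability. ED50 (mg/kg, po) with fiducial limits by Berkson's method.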

Series [3] addresses T1, Adrenergic receptor alpha-1 (Rattus norvegicus, UniProt P15823+P23944+P43140).
T1 sequence (P15823 whole entry): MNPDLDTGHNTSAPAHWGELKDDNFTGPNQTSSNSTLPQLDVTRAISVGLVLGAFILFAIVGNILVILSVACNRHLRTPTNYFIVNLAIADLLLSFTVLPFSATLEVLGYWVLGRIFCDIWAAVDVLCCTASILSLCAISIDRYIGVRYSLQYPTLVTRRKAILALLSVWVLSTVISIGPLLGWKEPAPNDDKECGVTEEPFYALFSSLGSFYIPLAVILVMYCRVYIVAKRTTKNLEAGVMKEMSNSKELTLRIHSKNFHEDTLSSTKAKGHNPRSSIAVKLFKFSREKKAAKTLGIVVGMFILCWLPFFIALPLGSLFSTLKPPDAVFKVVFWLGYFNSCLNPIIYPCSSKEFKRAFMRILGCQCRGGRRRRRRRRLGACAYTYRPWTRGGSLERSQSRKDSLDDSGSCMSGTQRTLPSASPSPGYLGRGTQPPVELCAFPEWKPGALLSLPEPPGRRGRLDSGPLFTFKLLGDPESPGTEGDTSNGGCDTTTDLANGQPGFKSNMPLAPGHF
T1 sequence (P23944 whole entry): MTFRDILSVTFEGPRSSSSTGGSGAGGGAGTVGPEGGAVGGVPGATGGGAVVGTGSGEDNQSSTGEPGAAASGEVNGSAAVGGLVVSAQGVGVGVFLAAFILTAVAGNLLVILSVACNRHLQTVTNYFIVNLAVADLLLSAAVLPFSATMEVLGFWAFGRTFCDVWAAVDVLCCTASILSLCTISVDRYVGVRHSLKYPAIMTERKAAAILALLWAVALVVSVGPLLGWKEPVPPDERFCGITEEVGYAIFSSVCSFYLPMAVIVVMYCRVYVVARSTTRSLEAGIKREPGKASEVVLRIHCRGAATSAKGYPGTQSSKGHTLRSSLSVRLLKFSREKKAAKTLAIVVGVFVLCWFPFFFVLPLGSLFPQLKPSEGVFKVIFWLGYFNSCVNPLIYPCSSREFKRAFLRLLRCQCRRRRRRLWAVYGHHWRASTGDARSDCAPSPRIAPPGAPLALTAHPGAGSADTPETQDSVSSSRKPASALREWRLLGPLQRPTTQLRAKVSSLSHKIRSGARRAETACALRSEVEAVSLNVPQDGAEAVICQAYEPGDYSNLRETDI
T1 sequence (P43140 whole entry): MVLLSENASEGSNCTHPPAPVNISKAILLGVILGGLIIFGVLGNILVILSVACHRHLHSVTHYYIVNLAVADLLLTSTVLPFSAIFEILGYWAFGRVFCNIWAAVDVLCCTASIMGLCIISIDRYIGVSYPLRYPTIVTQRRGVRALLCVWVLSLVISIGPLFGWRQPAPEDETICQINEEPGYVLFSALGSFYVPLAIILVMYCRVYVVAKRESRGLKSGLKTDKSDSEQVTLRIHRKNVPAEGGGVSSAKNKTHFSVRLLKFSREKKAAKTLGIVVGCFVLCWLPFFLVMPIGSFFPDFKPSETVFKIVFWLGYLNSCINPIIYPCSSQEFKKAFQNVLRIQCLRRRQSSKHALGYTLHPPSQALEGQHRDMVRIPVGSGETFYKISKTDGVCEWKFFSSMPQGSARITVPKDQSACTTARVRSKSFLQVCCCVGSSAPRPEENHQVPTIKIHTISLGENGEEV

The species named for series [4] is Rattus norvegicus. In words: Compound was tested for its ability to induce catalepsy in rats. It counts as functional. The method in brief:
as §2

For series [5], the system named is Mus musculus. The series is described as follows: Compound was tested for inhibition of spontaneous motor activity in mouse when administered perorally. The following applies: po. The class given is functional.
A short description of series [6]: Lethal dose after peroral administration in mouse. It counts as toxicity, organism-based. The conditions noted are these: in vivo, po.
Series [7] concerns Mus musculus. In words: Compound was tested for inhibition of physostigmine lethality in mouse when administered perorally. It counts as functional. The conditions noted are these: po. The method in brief:
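Groups of 10 nonfasted male mice dosed orally with test compound (initial 100 mg/kg) or vehicle (distilled H2O or 0.5% methocel). At 30 min, physostigmine given ip at 1.25 mg/kg, and lethality followed for up to 1 h. Active compounds retested at lower doses, 10 mice/dose, for dose response. ED50 by Berkson's method.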

The subject of series [8] is Rattus norvegicus. In words: Compound was tested for inhibition of spontaneous motor activity in rat when administered perorally. It counts as functional. The conditions noted are these: po.
In series [9] the test system is Rattus norvegicus. The series is described as follows: Compound was tested for inhibition of ethanol potentiation in rat when administered perorally. The conditions noted are these: po. It counts as functional. In outline:
(§3)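 Nonfasted male rats given test drug orally, vehicle distilled H2O or 0.5% methocel. Hexobarbital sodium (40 mg/kg) or EtOH (10 mL of 20% solution/kg) given ip at 15, 30, 60 or 120 min postdrug, controls 15 min after vehicle. Loss of righting reflex lasting 1 min scored over about 10–15 min. Dose response at time of peak effect, 10 rats/dose. ED50 and fiducial limits by Berkson's method.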

Series [10] has as its system Rattus norvegicus. In words: Compound was tested for inhibition of hexobarbatial potentiation in rat when administered perorally. It counts as functional. The following applies: po. The method in brief:
as §3

For series [11], the system named is Mus musculus. The series is described as follows: Compound was tested for inhibition of norepinephrine lethality in mouse when administered perorally. The class given is functional. The following applies: po. In outline: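 Groups of 10 nonfasted male mice dosed orally with test compound (initial 100 mg/kg) or vehicle (distilled H2O or 0.5% methocel). Active compounds retested at lower doses, 10 mice/dose, for dose response. ED50 by Berkson's method.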

Series [12] deals with GABA-A receptor; anion channel. In words: Inhibition of [3H]muscimol binding to Gamma-aminobutyric acid (GABA-A) receptor. It counts as protein-complex assay, Rattus norvegicus.
Series [13] in a line: Binding affinity against histamine receptor was measured using radioligand ([3H]-pyrilamine) binding assay.
The species entered for series [14] is Rattus norvegicus. The series is described as follows: Compound was tested for inhibition of conditioned avoidance response (CAR ). The class given is functional. The method in brief: as §1
The species named for series [15] is Rattus norvegicus. In words: Compound was tested for the inhibition of apomorphine-induced stereotype. The class given is functional. In outline: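 In rats, oral test compound was scored for block of apomorphine-induced stereotypy as an in vivo dopamine-system measure. ED50 (mg/kg, po) and fiducial limits by Berkson's method.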

Turning to `CC1CN(c2nsc3ccccc23)CCN1CCCCN1C(=O)CC2(CCCC2)CC1=O` (stereo not given), the IC50 at D(2) dopamine receptor is 203 nM. The compound further displayed an ED50 in the series listed under Rattus norvegicus [1] of more than 100 mg/kg.

With `O=C1SC2(CCCC2)C(=O)N1CCCCN1CCN(c2noc3ccccc23)CC1`, the IC50 against D(2) dopamine receptor came out at 78 nM. Besides, the ED50 in the series listed under Rattus norvegicus [2] came to 21.5 mg/kg; in the series filed under Rattus norvegicus [1], 8.1 mg/kg.

In the case of `Cl.c1ccc2c(N3CCNCC3)noc2c1`, the values for the IC50 (against D(2) dopamine receptor; in [3]) were more than 1000 nM and 165 nM, respectively. For the same compound, in the series listed under Rattus norvegicus [1], the ED50 was more than 100 mg/kg.

On to `OC(CCCN1CCN(c2nsc3ccccc23)CC1)c1ccc(F)cc1` (stereo not given), for which the half-maximal inhibitory concentration (IC50) (on D(2) dopamine receptor; in series [3]) was 2 nM throughout. Also, the 50% effective dose (ED50) in the series filed under Rattus norvegicus [4] was 5 mg/kg; in the series listed under Rattus norvegicus [1] it was 2.4 mg/kg.

For the compound `CN1CCN(C2=Nc3cc(Cl)ccc3Nc3ccccc32)CC1` [CLOZAPINE], the ED50 in the series listed under Rattus norvegicus [2] was more than 200 mg/kg; in the series on Mus musculus [5], 1.9 mg/kg; in the series on Mus musculus [7], 5.4 mg/kg; in the series with Rattus norvegicus [8], 17.5 mg/kg; in the series on Rattus norvegicus [9], 3.23 mg/kg; with Rattus norvegicus [10], 1.69 mg/kg. The compound also registered a 50% effective dose (ED50) in the series on Mus musculus [11] of 3.5 mg/kg. The compound further showed a median lethal dose (LD50) in [6] of 219 mg/kg. Moreover, the IC50 in series [12] is more than 1000 nM; in [13] it was 18 nM.

Consider `O=C1CC2(CCCC2)CC(=O)N1CCCCN1CCN(c2noc3ccc(Cl)cc23)CC1`, for which the results for the half-inhibitory concentration (IC50) (on D(2) dopamine receptor; in [3]) were 360 nM and 46 nM, respectively. Also, the median effective dose (ED50) in the series listed under Rattus norvegicus [1] was more than 100 mg/kg.

Consider `O=C1CC2(CCCC2)CC(=O)N1CCCCN1CCN(c2nc3ccccc3s2)CC1`, for which the concentration for half-maximal inhibition (IC50) was 145 nM at D(2) dopamine receptor and 454 nM in series [3]. The same compound came in with an ED50 in the series filed under Rattus norvegicus [1] of more than 100 mg/kg.

Take `O=C(CCCN1CCN(c2nsc3ccccc23)CC1)c1ccc(F)cc1`: the IC50 stood at 10 nM on D(2) dopamine receptor and 8 nM in series [3]. The 50% effective dose (ED50) in the series filed under Rattus norvegicus [4] turned out to be 16.4 mg/kg; in the series listed under Rattus norvegicus [1] it was 7.4 mg/kg.

As for `O=C1CSC(=O)N1CCCCN1CCN(c2noc3ccc(Cl)cc23)CC1`, the IC50 against D(2) dopamine receptor was determined as 440 nM; in [3], 33 nM. The compound also had an ED50 in the series listed under Rattus norvegicus [1] of more than 100 mg/kg.

Regarding `O=C(CCCN1CCN(c2noc3ccccc23)CC1)c1ccc(F)cc1`, the IC50 against D(2) dopamine receptor amounted to 69 nM; in [3] it was 5 nM. The ED50 in the series filed under Rattus norvegicus [4] was determined as 39.9 mg/kg; in the series filed under Rattus norvegicus [1], 5.8 mg/kg.

As for `O=C1SC2(CCCC2)C(=O)N1CCCCN1CCCN(c2noc3ccccc23)CC1`, the 50% inhibitory concentration (IC50) against D(2) dopamine receptor was more than 1000 nM. In addition, the ED50 in the series filed under Rattus norvegicus [1] is more than 100 mg/kg.

For `O=C1CC2(CCCC2)CC(=O)N1CCCCN1CCCN(c2nsc3ccccc23)CC1`, on D(2) dopamine receptor, the IC50 was found to be 235 nM. For the same compound, the ED50 in the series listed under Rattus norvegicus [1] is more than 100 mg/kg.

`CCC1(CC)CC(=O)N(CCCCN2CCN(c3nsc4ccccc34)CC2)C(=O)C1.Cl`: half-maximal inhibition against D(2) dopamine receptor (IC50) required 49 nM. This compound came in with a median effective dose (ED50) in the series listed under Rattus norvegicus [14] of 35.2 mg/kg.

Regarding `CC1(C)CC(=O)N(CCCCN2CCN(c3nsc4ccccc34)CC2)C(=O)C1`, the IC50 at D(2) dopamine receptor was found to be 23 nM; in series [3], 4 nM. The ED50 is 15.2 mg/kg in the series listed under Rattus norvegicus [2], 4.8 mg/kg in the series listed under Rattus norvegicus [15] and 4.1 mg/kg in the series listed under Rattus norvegicus [14].
